The full list was thinned out, with hits kept by preference.
HUVEC prolif 384: inhibitors of human endothelial cell proliferation. HUVEC proliferation, CellTiter-Glo luminescence, 72 h; stronger effect = lower value. viability, % at 10 µM (by protocol). actives 1.1% (n = 86,000);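 active means viability at or below 30%; inactive means viability above 30%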;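 further: 100% = median luminescence of DMSO-only cell control wells on each plate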
bCat KO growth: beta-catenin-lacking colon tumor cell growth suppression; HCT116 beta-catenin knockout viability, CellTiter-Glo, 60 h; stronger effect = lower value; viability, % at 10 µM; actives 1.5% (n = 140,000);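 active means viability at or under a set limit, the compound median less 4 SD, cut at about 6% in these data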;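 further: 0% = Hyamine 1622 control at 20 µM and 100% = untreated cell control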
Fibroblast inh: blocks proliferation of human lung fibroblasts | LL 47 human lung fibroblast viability, ATP luminescence; stronger effect = lower value | viability, % at 10 µM | actives 1.1% (n = 85,000);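 active means viability at or below 50% in the single dose screen; inactive means viability above 50%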;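 further: compound exposure lasted 72 h before the ATP readout; 100% = median luminescence of untreated cell-only wells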
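Test system: LL 47 human lung fibroblasts; Quantity: 1,150 cells/well; Buffer or medium: IMEM plus 15% FBS; Dosing: tenfold compound dosing solution, DMSO at 0.1%; Timing: overnight cell rest, 72 h compound treatment at 37 °C; Detection: ATP-based CellTiter-Glo luminescent readout; Read-out basis: viability percentage against median untreated-cell control; Controls: cell-only wells, no compound.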
PTEN del growth: PTEN-deleted cell growth suppression. actives 1.2% (n = 140,000). AID 827. viability, % at 10 µM. HCT116 PTEN-null viability, CellTiter-Glo, 60 h; stronger effect = lower value;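 active means viability at or below a set limit, 4 SD under the median of all tested compounds, cut at about 3.7% in these data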;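 further: PTEN knockout HCT116 line with beta catenin targeted HCT116 as companion control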
H69AR growth 86K: blocks growth of human H69AR lung tumor cells. actives 6% (n = 85,000). viability, % at 10 µM. AID 598. H69AR lung tumor viability, ATP luminescence, 72 h; stronger effect = lower value;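 active means viability at or below 40%; inactive means viability above 40%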;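 further: multidrug resistant small cell line overexpressing MRP-1 efflux transporter; 100% = mean luminescence of untreated control wells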
Starred values were filed as active, the others as inactive; x = not tested or not shown.

SMILES	HUVEC prolif 384	bCat KO growth	Fibroblast inh	PTEN del growth	H69AR growth 86K
Cc1nn(C)c(C)c1/C=N/N=C1\CCC2C3CCc4cc(O)ccc4C3CCC12C (stereo not drawn)	x	3.1*	x	6	x
COc1ccc(-c2cn[nH]c2-c2ccc(OCc3ccc([N+](=O)[O-])cc3)cc2O)cc1	x	51	x	36	x
N#CC1=C(N)NC(SCc2ccc(Cl)cc2)=C(C#N)C12CCCCC2	45	64	85	49	13*
O=C(OCc1cnc(Cl)s1)c1cccc(Cl)c1Cl	x	92	x	95	x
O=C(NC1CC1)C1CCCN1S(=O)(=O)c1ccc2ccccc2c1 (stereo not drawn)	78	99	95	106	18*
CCOC(=O)C1=C(C)N=c2s/c(=C\c3ccc(OC(C)=O)c(OCC)c3)c(=O)n2C1/C=C/c1ccccc1 (stereo not drawn)	x	44	x	29	x
CCC(=O)Oc1ccc(/C(CC)=C(\CC)c2ccc(OC(=O)CC)cc2)cc1	55	34	70	32	10*
Cc1ccc(NC(=O)NC2CCN(CC(=O)Nc3nccs3)CC2)cc1	98	103	100	112	75
O=C(NCC1CC1)[C@@H]1C[C@H]1[C@@H](NP(=O)(c1ccccc1)c1ccccc1)c1ccccc1	x	0.2*	x	0.1*	x
FC(F)(F)c1cc(-c2ccco2)nc(NCCc2ccccc2)n1	88	52	89	50	24*
O=C(Nc1nnc(-c2ccccc2)o1)c1nc2ccccc2s1	67	x	90	x	29*
CCCCC(CC)Cn1c(O)c(/C=C2\C=NN=C2c2ccccc2)sc1=S (stereo not drawn)	x	2.1*	x	1.6*	x
COC(=O)c1ccc2c(=O)n(CCCN3CCOCC3)c(=S)[nH]c2c1	95	96	97	86	86
O=C(CCNc1cc(Cl)cc(Cl)c1)c1ccco1	90	12	100	55	83
CCOC(=O)c1nnn(-c2nonc2-n2cccc2)c1CN1CCC(C)CC1	109	63	92	63	85
O=C(Nc1nnc(SCc2ccc(Cl)cc2)s1)C1CC(=O)N(Cc2ccccc2)C1 (stereo not drawn)	x	85	x	83	x
CCN(CC)C(=S)SSC(=S)N(CC)CC	x	1.1*	x	0.9*	x
COc1ccc(Cl)cc1NC(=O)C(C)N1CCN(C/C=C/c2ccccc2)CC1 (stereo not drawn)	67	84	89	77	40*
CCN(CCCNC(=O)C1CCN(S(=O)(=O)c2cnc[nH]2)CC1)c1cccc(C)c1	98	102	96	94	90
CC1c2[nH]c3ccccc3c2CCN1C(=O)Nc1ccccc1 (stereo not drawn)	82	36	99	32	25*
COC(=O)c1ccc(COC(=O)CCC(=O)c2cccs2)cc1	x	85	x	92	x
CS(=O)(=O)N(CC(=O)NCCSc1ccccn1)c1cccc2ccccc12	x	101	x	101	x
COc1ccccc1N1CCN(c2ccc(-c3ccccc3)nn2)CC1	40	13	50*	10	19*
Cc1cc(C)n(-c2nc(-n3nc(C)cc3C)c3c4c(sc3n2)COC(C)(C)C4)n1	106	94	87	91	26*
COc1cc2c(cc1NC(=O)C1CCCO1)oc1ccccc12 (stereo not drawn)	71	41	83	54	35*
SMILES	HUVEC prolif 384	bCat KO growth	Fibroblast inh	PTEN del growth	H69AR growth 86K
Cc1cc(C)c(NC(=O)CSc2ccc3nnc(CCNC(=O)c4ccccc4)n3n2)c(C)c1	x	91	x	88	x
N#Cc1c(-c2ccccc2)ccn(Cc2ccc(Cl)cc2)c1=O	x	90	x	94	x
COCCCN1C(=O)c2[nH]nc(-c3ccccc3O)c2C1c1ccc(Cl)cc1 (stereo not drawn)	89	42	89	36	x
N#Cc1c(N)oc(-c2ccc3c(c2)OCO3)c1-c1ccc2c(c1)OCO2	96	39	99	26	22*
CCc1nnc(NC(=O)c2ccc3c(c2)C(=O)N(CC)C3=O)s1	95	92	91	93	94
CCOC(=O)C1=C(N)n2c(s/c(=C\c3cccs3)c2=O)=C(C(=O)OCC)C1c1cccs1 (stereo not drawn)	40	19	60	17	29*
CN(C)Cc1nc2c(c(=O)[nH]1)C1(CCCCC1)Cc1ccccc1-2	83	40	73	60	7.2*
O=S(=O)(c1ccc(Nc2ccc(-c3ccc4c(c3)OCCO4)nn2)cc1)N1CCCC1	16*	42	65	43	21*
Cc1ccc(-n2c(SCC(=O)Nc3ccc4cn[nH]c4c3)nnc2-c2ccco2)cc1	82	89	82	88	32*
CCCCC(=O)Nc1cccc(NC(=S)NC(C)=O)c1	x	96	x	93	x
O=C1c2cc([N+](=O)[O-])cc3cc([N+](=O)[O-])cc(c23)C(=O)N1c1ccccn1	x	15	x	6	x
